Data: ChEMBL document CHEMBL3588859, “Structure activity relationship study of Mezzettiasides natural products and their four new disaccharide analogues for anticancer/antibacterial activity” (Medchemcomm, 2014)
In brackets after ≈: the same amount, converted by molar mass.

Tests used:
[1] = test system: Bacillus subtilis; test: Antibacterial activity against Bacillus subtilis JH642 expressing trpC2 pheA assessed as reduction in bacterial growth incubated for 18 to 24 hrs by broth dilution method; type: functional
[2] = test system: NCI-H460; test: Anticancer activity against human NCI-H460 cells assessed as reduction in cell viability incubated for 48 hrs by MTT assay; type: functional, cell-based; conditions: NCI-H460, 48 h
[3] = test system: Enterococcus faecalis; test: Antibacterial activity against Enterococcus faecalis assessed as reduction in bacterial growth incubated for 18 to 24 hrs by broth dilution method; type: functional
In short: (§1)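 Grown in Brain Heart Infusion broth overnight, diluted 10-fold, and shaken at 37 °C for 45 min to 2 h (about 10^8 CFU/mL). Diluted about 1000-fold to 10^5 CFU/mL. Compounds came from 25 mM DMSO stocks, were made up at 4X working strength, and were serially diluted 1:2 over seven concentrations in microtiter wells. OD600 was read.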

[4] = test system: Staphylococcus aureus; test: Antibacterial activity against methicillin-resistant Staphylococcus aureus MW2 assessed as reduction in bacterial growth incubated for 18 to 24 hrs by broth dilution method; type: functional
In short: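 Broth […] per NCCLS M7-A6. S. aureus grown overnight in Mueller Hinton Broth, diluted 10-fold, shaken at 37 °C for 45 min–2 h to approx. 10^8 CFU/mL, then diluted ~1000-fold to 10^5 CFU/mL. Compounds from 25 mM DMSO stocks, 1:2 serial dilution over seven concentrations.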

[5] = test system: Escherichia coli; test: Antibacterial activity against Escherichia coli BAS901 expressing delta-imp assessed as reduction in bacterial growth incubated for 18 to 24 hrs by broth dilution method; type: functional
In short: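 The imp strain was grown in LB with kanamycin at 50 μg/mL overnight, diluted 10-fold, and shaken at 37 °C for 45 min to 2 h (about 10^8 CFU/mL). Diluted about 1000-fold to 10^5 CFU/mL. Drug stocks were 25 mM in DMSO, made up at 4X, and serially diluted 1:2 over seven concentrations. OD600 was read.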

[6] = test system: Enterococcus faecium; test: Antibacterial activity against Enterococcus faecium assessed as reduction in bacterial growth incubated for 18 to 24 hrs by broth dilution method; type: functional; in short: as §1
[7] = test system: Staphylococcus aureus; test: Antibacterial activity against methicillin-sensitive Staphylococcus aureus HG003 assessed as reduction in bacterial growth incubated for 18 to 24 hrs by broth dilution method; type: functional
In short: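 Cultured overnight in Mueller Hinton Broth, diluted 10-fold, and shaken at 37 °C for 45 min to 2 h (about 10^8 CFU/mL). Diluted about 1000-fold to 10^5 CFU/mL. Compounds came from 25 mM DMSO stocks, were prepared at 4X, and were serially diluted 1:2 to seven concentrations. OD600 was recorded.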

[8] = test system: Lu1; test: Anticancer activity against human Lu1 cells assessed as reduction in cell viability incubated for 48 hrs by MTT assay; type: functional; conditions: Lu1, 48 h, read-out: ED50 (the source's name)
[9] = test system: KB; test: Anticancer activity against human KB cells assessed as reduction in cell viability incubated for 48 hrs by MTT assay; type: functional; conditions: read-out: ED50 (the source's name)
[10] = Anticancer activity against human […] cells assessed as reduction in cell viability incubated for 48 hrs by MTT assay; type: functional; conditions: read-out: ED50 (the source's name)

Row | Structure (SMILES) | MIC [1] | IC50 [2] | MIC [3] | MIC [4] | MIC [5] | MIC [6] | MIC [7] | EC50 [8] | EC50 [9] | EC50 [10]
1 | CCCCCCCCCCCCO[C@@H]1O[C@@H](C)[C@H](O[C@@H]2O[C@@H](C)[C@H](OC(C)=O)[C@@H](O[C@@H]3O[C@@H](C)[C@H](O)[C@@H](OC(C)=O)[C@H]3OC(C)=O)[C@H]2O)[C@@H](O)[C@H]1O | 8 µM (≈ 6.01 µg/mL) | – | – | – | – | – | – | – | – | –
2 | CCCCCCCCCCCCO[C@@H]1O[C@@H](C)[C@H](O[C@@H]2O[C@@H](C)[C@H](OC(C)=O)[C@@H](O[C@@H]3O[C@@H](C)[C@H](OC(C)=O)[C@@H](O[C@@H]4O[C@@H](C)[C@H](O)[C@@H](O)[C@H]4OC(C)=O)[C@H]3OC(C)=O)[C@H]2O)[C@@H](O)[C@H]1O | 8 µM (≈ 7.51 µg/mL) | – | – | – | – | – | – | – | – | –
3 | CCCCCCCCCCCCO[C@@H]1O[C@@H](C)[C@H](O[C@@H]2O[C@@H](C)[C@H](OC(C)=O)[C@@H](O[C@@H]3O[C@@H](C)[C@H](OC(C)=O)[C@@H](O[C@@H]4O[C@@H](C)[C@H](OC(C)=O)[C@@H](O)[C@H]4OC(C)=O)[C@H]3OC(C)=O)[C@H]2O)[C@@H](O)[C@H]1O | 4 µM (≈ 3.92 µg/mL) | 8 µM | – | – | – | – | – | – | – | –
4 | CCCCCCCCCCCCO[C@@H]1O[C@@H](C)[C@H](O[C@@H]2O[C@@H](C)[C@H](OC(C)=O)[C@@H](O[C@@H]3O[C@@H](C)[C@H](O)[C@@H](O[C@@H]4O[C@@H](C)[C@H](OC(C)=O)[C@@H](O)[C@H]4O)[C@H]3OC(C)=O)[C@H]2O)[C@@H](O)[C@H]1O | 8 µM (≈ 7.18 µg/mL) | – | – | – | – | – | – | – | – | –
5 | CCCCCCCCO[C@@H]1O[C@@H](C)[C@H](OC(=O)CCCCC)[C@@H](O[C@@H]2O[C@@H](C)[C@H](OC(C)=O)[C@@H](O[C@@H]3O[C@@H](C)[C@H](OC(C)=O)[C@@H](O[C@@H]4O[C@@H](C)[C@H](O)[C@@H](OC(C)=O)[C@H]4O)[C@H]3O)[C@H]2OC(C)=O)[C@H]1O | > 128 µM | 40 µM | – | – | – | – | – | – | – | –
6 | CCCCCCCCO[C@@H]1O[C@@H](C)[C@H](OC(=O)CCCCC)[C@@H](O[C@@H]2O[C@@H](C)[C@H](OC(C)=O)[C@@H](O[C@@H]3O[C@@H](C)[C@H](OC(C)=O)[C@@H](O[C@@H]4O[C@@H](C)[C@H](O)[C@@H](O)[C@H]4OC(C)=O)[C@H]3O)[C@H]2OC(C)=O)[C@H]1O | 64 µM (≈ 62.8 µg/mL) | 259 µM | 32 µM (≈ 31.4 µg/mL) | > 32 µM | > 32 µM | > 32 µM | > 32 µM | – | – | –
7 | CCCCCCCCO[C@@H]1O[C@@H](C)[C@H](OC(=O)CCCCC)[C@@H](O[C@@H]2O[C@@H](C)[C@H](OC(C)=O)[C@@H](O[C@@H]3O[C@@H](C)[C@H](OC(C)=O)[C@@H](O[C@@H]4O[C@@H](C)[C@H](O)[C@@H](O)[C@H]4O)[C@H]3O)[C@H]2OC(C)=O)[C@H]1O | 32 µM (≈ 30 µg/mL) | 18 µM | 32 µM (≈ 30 µg/mL) | > 32 µM | > 32 µM | > 32 µM | > 32 µM | – | – | –
8 | CCCCCCCCO[C@@H]1O[C@@H](C)[C@H](OC(=O)CCCCC)[C@@H](O[C@@H]2O[C@@H](C)[C@H](OC(C)=O)[C@@H](OC(=O)CCC)[C@H]2OC(C)=O)[C@H]1O | > 128 µM | 32 µM | – | – | – | – | – | – | – | –
9 | CCCCCCCCO[C@@H]1O[C@@H](C)[C@H](OC(=O)CCCCC)[C@@H](O[C@@H]2O[C@@H](C)[C@H](OC(C)=O)[C@@H](OC(=O)C(C)(C)C)[C@H]2OC(C)=O)[C@H]1O | > 128 µM | 141 µM | – | – | – | – | – | – | – | –
10 | CCCCCCCCO[C@@H]1O[C@@H](C)[C@H](OC(=O)CCCCC)[C@@H](O[C@@H]2O[C@@H](C)[C@H](OC(C)=O)[C@@H](OC(=O)C(C)C)[C@H]2OC(C)=O)[C@H]1O | > 128 µM | 47 µM | – | – | – | – | – | – | – | –
11 | CCCCCCCCO[C@@H]1O[C@@H](C)[C@H](OC(=O)CCCCC)[C@@H](O[C@@H]2O[C@@H](C)[C@H](OC(C)=O)[C@@H](OC(=O)CC(C)C)[C@H]2OC(C)=O)[C@H]1O | > 128 µM | 79 µM | – | – | – | – | – | – | – | –
12 | CCCCCCCCCCCCO[C@@H]1O[C@@H](C)[C@H](O[C@@H]2O[C@@H](C)[C@H](OC(C)=O)[C@@H](O[C@@H]3O[C@@H](C)[C@H](OC(C)=O)[C@@H](O)[C@H]3OC(C)=O)[C@H]2O)[C@@H](O)[C@H]1O | 32 µM (≈ 24 µg/mL) | – | – | – | – | – | – | – | – | –
13 | CCCCCCCCCCCCO[C@@H]1O[C@@H](C)[C@H](O[C@@H]2O[C@@H](C)[C@H](OC(C)=O)[C@@H](O[C@@H]3O[C@@H](C)[C@H](OC(C)=O)[C@@H](O[C@@H]4O[C@@H](C)[C@H](OC(C)=O)[C@@H](O)[C@H]4O)[C@H]3OC(C)=O)[C@H]2O)[C@@H](O)[C@H]1O | 4 µM (≈ 3.76 µg/mL) | – | – | – | – | – | – | – | – | –
14 | CCCCCCCCO[C@@H]1O[C@@H](C)[C@H](OC(=O)CCCCC)[C@@H](O[C@@H]2O[C@@H](C)[C@H](OC(C)=O)[C@@H](O[C@@H]3O[C@@H](C)[C@H](OC(C)=O)[C@@H](O)[C@H]3OC(C)=O)[C@H]2OC(C)=O)[C@H]1O [MEZZETTIASIDE 2] | > 128 µM | 17 µM | – | – | – | – | – | 10 µM | 7 µM | 5 µM
15 | CCCCCCCCO[C@@H]1O[C@@H](C)[C@H](OC(=O)CCCCC)[C@@H](O[C@@H]2O[C@@H](C)[C@H](OC(C)=O)[C@@H](O[C@@H]3O[C@@H](C)[C@H](OC(C)=O)[C@@H](OC(C)=O)[C@H]3O)[C@H]2OC(C)=O)[C@H]1O [MEZZETTIASIDE 3] | > 128 µM | 10 µM | – | – | – | – | – | 14 µM | 17 µM | 6 µM
16 | CCCCCCCCO[C@@H]1O[C@@H](C)[C@H](OC(=O)CCCCC)[C@@H](O[C@@H]2O[C@@H](C)[C@H](OC(C)=O)[C@@H](O[C@@H]3O[C@@H](C)[C@H](OC(C)=O)[C@@H](O)[C@H]3O)[C@H]2OC(C)=O)[C@H]1O [MEZZETTIASIDE 4] | 8 µM (≈ 6.34 µg/mL) | 9 µM | 16 µM (≈ 12.7 µg/mL) | > 32 µM | > 32 µM | 16 µM (≈ 12.7 µg/mL) | 32 µM (≈ 25.4 µg/mL) | 25 µM | 19 µM | 8 µM
17 | CCCCCCCCO[C@@H]1O[C@@H](C)[C@H](OC(=O)CCCCC)[C@@H](O[C@@H]2O[C@@H](C)[C@H](OC(C)=O)[C@@H](O[C@@H]3O[C@@H](C)[C@H](O)[C@@H](O)[C@H]3OC(C)=O)[C@H]2OC(C)=O)[C@H]1O [MEZZETTIASIDE 8] | 16 µM (≈ 12.7 µg/mL) | 24 µM | > 32 µM | > 32 µM | > 32 µM | > 32 µM | > 32 µM | 25 µM | > 20 µM | 10 µM
18 | CCCCCCCCO[C@@H]1O[C@@H](C)[C@H](OC(=O)CCCCC)[C@@H](O[C@@H]2O[C@@H](C)[C@H](O)[C@@H](OC(C)=O)[C@H]2OC(C)=O)[C@H]1O [MEZZETTIASIDE 9] | 16 µM (≈ 9.68 µg/mL) | 151 µM | 32 µM (≈ 19.4 µg/mL) | > 32 µM | > 32 µM | > 32 µM | > 32 µM | 9 µM | 19 µM | > 20 µM
19 | CCCCCCCCO[C@@H]1O[C@@H](C)[C@H](OC(=O)CCCCC)[C@@H](O[C@@H]2O[C@@H](C)[C@H](OC(C)=O)[C@@H](OC(C)=O)[C@H]2OC(C)=O)[C@H]1O [MEZZETTIASIDE 11] | > 128 µM | 15 µM | – | – | – | – | – | 9 µM | 20 µM | 14 µM
20 | CCCCCCCCO[C@@H]1O[C@@H](C)[C@H](OC(=O)CCCCC)[C@@H](O[C@@H]2O[C@@H](C)[C@H](OC(C)=O)[C@@H](O)[C@H]2OC(C)=O)[C@H]1O [MEZZETTIASIDEIDE 10] | > 128 µM | > 500 µM | – | – | – | – | – | > 20 µM | > 20 µM | > 20 µM
